Screens (PubChem)
CAL PDZ FP-1: inhibitors of human CAL PDZ peptide binding. AID 602252. actives 0.92% (n = 300,000). inhibition, % at 24.9 µM. purified CAL PDZ, TMR-peptide fluorescence polarization, 1 h;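 active = mean inhibition of at least 30% with at least half of replicates also reaching 30%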;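 note: 0% = DMSO neutral control and 100% = excess unlabeled competitor peptide PRC23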
Tn6 DDE FP: DD(E)-Tn6 binding inhibition, primary FP screen. P02675. Fibrin DD(E) TRITC-Tn6 fluorescence polarization displacement. inhibition, % at 8.3 µM. actives 0.21% (n = 370,000);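 active = inhibition above a per-campaign cutoff: mean of compounds within control limits plus 3 SD, cut at about 15% in these data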;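 note: 0% = median of all compound wells on the plate and 100% = blocking peptide control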
Target sequence (P02675 whole entry, looked up): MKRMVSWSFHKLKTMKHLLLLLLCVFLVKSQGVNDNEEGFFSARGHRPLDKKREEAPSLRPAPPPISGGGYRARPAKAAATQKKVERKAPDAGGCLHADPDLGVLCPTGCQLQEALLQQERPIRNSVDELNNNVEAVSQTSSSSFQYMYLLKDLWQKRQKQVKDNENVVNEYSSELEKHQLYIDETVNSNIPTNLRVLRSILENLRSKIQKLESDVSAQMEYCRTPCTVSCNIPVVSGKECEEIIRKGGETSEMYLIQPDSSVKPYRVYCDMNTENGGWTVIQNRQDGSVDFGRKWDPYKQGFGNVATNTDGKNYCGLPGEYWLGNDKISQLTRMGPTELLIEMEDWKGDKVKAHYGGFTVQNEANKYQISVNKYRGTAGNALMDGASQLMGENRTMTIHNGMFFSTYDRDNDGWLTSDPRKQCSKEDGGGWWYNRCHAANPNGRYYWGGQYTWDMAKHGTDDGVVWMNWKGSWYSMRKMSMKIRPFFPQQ
CAL PDZ FP-2: blocks peptide binding to human CAL PDZ domain; actives 0.02% (n = 330,000); purified CAL PDZ, TMR-peptide fluorescence polarization, 1 h; Q9HD26; inhibition, % at 20 µM; AID 504414;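 active = highest replicate inhibition of at least 40%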;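 note: plate controls were DMSO neutral control wells for no effect and unlabeled competitor peptide control wells for full effect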
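Material: tagged CAL PDZ domain; buffer or medium: 25 mM sodium phosphate pH 7.4, 150 mM NaCl, TCEP, IgG, Thesit; compound dosing: single point, 20 µM; schedule: 1 h incubation at room temperature before polarization reading; measured by: FP readout, S and P plane fluorescence; read-out basis: percent inhibition from loss of millipolarization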
DDE Tn7 FP inh: inhibitors of Tn7 peptide binding to human fibrin DD(E); FP displacement of FITC-Tn7 peptide from fibrin DD(E); 0% = median of compound wells per plate; inhibition, % at 8.3 µM; actives 0.13% (n = 370,000); AID 720508;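 active = inhibition above the mean of compounds falling within the control limits plus 3 SD of them, cut at about 14% in these data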;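 note: 0% = plate median of compound wells and 100% = 10 µM Aha-Tn7 peptide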
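assay system = human clot-derived fibrin DD(E) complex | quantity = Fibrin-DD(E) at 2 µM final | timing = 10 min preincubation, 3 h with tracer, room temperature | signal = fluorescence polarization | measure = percent inhibition | benchmarks = high control wells with 10 µM unlabelled Aha-Tn7 peptide (full inhibition) | replicates = singlicate testing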
Arrestin-AP2 inh: human beta-arrestin and AP2 interaction inhibition; actives 0.31% (n = 340,000); FITC-arrestin peptide / GST-AP2 beads, flow cytometry; AP2 beta2 appendage carries R879A mutation; inhibition, % at 10 µM;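 active = inhibition above a set limit, near 3 SD of compounds lacking own fluorescence, cut at about 54% in these data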;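 note: plate controls were DMSO wells for no effect and 5 µM unlabelled arrestin peptide for full effect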
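System: GST-tagged AP2 beta2-adaptin appendage (R879A) on 4 µm glutathione beads / Reagent: FITC-arrestin peptide, 50 nM / Detection: HyperCyt-sampled flow cytometry, FL1 channel, ex 488/em 535 nm / Timing: 12 min plus 1 h, RT / Buffer or medium: PBS plus Tween 20 (0.05%) and BSA (0.1%)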
* hit, by the source's call; . = not tested or not shown; + = active, no number. Most compounds without a hit are left out; they make up all but 1.4% or so of the library.

SMILES | CAL PDZ FP-1 | Tn6 DDE FP | CAL PDZ FP-2 | DDE Tn7 FP inh | Arrestin-AP2 inh
Cc1cc(C)c(C)c(S(=O)(=O)N2CCN(c3ncnc4ccccc34)CC2)c1C | -5 | -1 | -3 | -5 | 5
Cc1cc(C(=O)Nc2ccc(F)cc2)n(-c2ccccc2)n1 | . | -3 | . | 0 | .
CC(C)C(=O)N1CCN(c2ccccc2NC(=O)c2cccc3ccccc23)CC1 | 47* | -4 | -5 | 10 | -8
Cc1ccc(COc2ccc3c(c2)OCO3)cc1 | 40* | 0 | -1 | 2 | 11
Cc1n[nH]c(C)c1S(=O)(=O)NCCc1c[nH]c2ccccc12 | . | 2 | . | 2 | .
CCOc1ccccc1N=Nc1c(C)[nH]n(C(N)=S)c1=O | 37* | -5 | . | 4 | -22
Cc1oc(S(=O)(=O)N2CCCCC2)cc1NC(=O)Nc1ccc(F)cc1 | 45* | 8 | -1 | -2 | -21
CN(C)CCCN(C(=O)c1ccc(S(=O)(=O)N(C)Cc2ccccc2)cc1)c1nc2cc3c(cc2s1)OCO3 | 42* | 0 | -1 | 4 | -5
COc1ccc(CN(CCN2CCOCC2)C(=O)c2cccc(F)c2)cc1OC | . | 4 | . | 4 | .
Cc1ccc(-n2c(SCC(=O)c3ccc(O)c(O)c3)nnc2-c2ccccc2)cc1 | . | 8 | . | 0 | .
O=C(Nc1ccc2c(c1)OCO2)C1CC(c2cccc(Br)c2)=NO1 (stereo not given) | 42* | 0 | . | 0 | -14
Nc1ccc(Br)c2cccnc12 | -1 | 0 | -1 | -5 | -13
CSCCC(NC(=O)COc1cccc2ccccc12)C(=O)O (stereo not given) | 70* | 0 | 0 | -11 | 15
OC(c1ccccc1)(c1ccccc1)C1CCN(CCCOc2ccc(-c3ccc(F)cc3F)cc2)CC1 | . | -2 | . | 0 | .
CCCCn1c(N)c(N(C)C(=O)C2CCCC2)c(=O)[nH]c1=O | 43* | 1 | 0 | 6 | -9
CN(C)c1ccc(/C=C/c2ccc3ccccc3n2)cc1 | 100* | . | -1 | . | 16
Nc1cccc(N2C(=O)c3cccc4c(N)ccc(c34)C2=O)c1 | -1 | 1 | -1 | 30* | -6
CCOc1ccc(S(=O)(=O)N2CCCCC2)cc1NC(=O)c1ccccc1 | . | 0 | -3 | -1 | -5
Cc1cccc(C(=O)OCC(=O)c2ccc3c(c2)NC(=O)CO3)c1 | -6 | 1 | -1 | 1 | -7
COC(=O)[C@]12C=CCN1[C@@H](c1ccc(C(F)(F)F)cc1)c1c(c3ccccc3n1S(=O)(=O)c1ccc(C)cc1)C2 | . | 12 | . | 10 | .
O=C(C1CCCN1S(=O)(=O)c1ccc([N+](=O)[O-])cc1)N1CCN(c2ccccc2)CC1 (stereo not given) | . | 0 | . | 4 | .
CN1CCC(N[C@@H](Cc2ccccc2)C(=O)NCC(c2ccccc2)c2ccccc2)(C(=O)NC2CCCCC2)CC1 | . | 7 | . | 1 | .
CCOC(=O)CC[C@@H]1CC[C@]2(CCCN(C(=O)C3CCCCC3)C2)O1 | . | -2 | . | 9 | .
O=C(NCC(=O)N1CCN(Cc2ccccc2)CC1)c1ccc(Br)cc1 | 41* | -2 | -1 | -4 | -3
CN(c1ccc(OCC(=O)N2CCC(C(N)=O)CC2)cc1)S(=O)(=O)c1cccs1 | 62* | -4 | 0 | 0 | 4
SMILES | CAL PDZ FP-1 | Tn6 DDE FP | CAL PDZ FP-2 | DDE Tn7 FP inh | Arrestin-AP2 inh
COc1cccc(CSc2nnc(-c3ccncc3)n2C)c1 | 40* | 1 | 0 | 7 | 2
Cc1cc(C)n(-c2nc3ccccc3c(=O)n2OCC(=O)N(C)C)n1 | -2 | -6 | 0 | 4 | 15
CSc1ccccc1OCc1cc(C(=O)N2CCN(c3ccccc3)CC2C)no1 (stereo not given) | 69* | -6 | 0 | -3 | -3
COc1ccc(C(=O)O/N=C(\N)c2cccc(C)c2)cc1OC | 0 | 3 | -2 | 3 | -17
CC(C)(C)S(=O)(=O)c1cnc(-c2ccc(Cl)cc2)nc1N | -5 | 6 | 0 | -5 | 9
CN1CCCCC(NC(=O)c2ccccc2)C1=O (stereo not given) | . | -3 | . | 1 | .
CCCC1CCC2(CC1)CCC2OC(=S)Nc1cccc(C(F)(F)F)c1 (stereo not given) | . | 1 | . | 7 | .
COc1ccc(C(=O)NCC(=O)OCC(=O)c2ccc(Cl)cc2)cc1OC | 34* | 5 | 0 | -2 | 2
C[C@H](O)[C@@H]1CN2CCc3c([nH]c4c(-c5ccc6c(c5)OCO6)cccc34)[C@@H]2C[C@@H]1N(C)C(=O)c1ccco1 | . | -1 | . | -1 | .
N=c1c2c(ncn1CCCO)Oc1cc(O)ccc1C2c1ccccc1 (stereo not given) | 39* | 10 | -2 | -3 | -9
COc1cccc(NC(=O)C2CCCN2C(=O)NCc2ccccc2)c1 (stereo not given) | . | -3 | . | 8 | .
Cc1cc(C)cc(NC(=O)OC2CC3CC2[C@H]2CCCCN2[C@H]3Cc2ccccc2)c1 (stereo not given in full) | . | 1 | . | -1 | .
COc1ccc(S(=O)(=O)N2CCOC2CNC(=O)C(=O)NCc2ccncc2)cc1 (stereo not given) | + | 2 | 0 | -6 | 1
CCc1cccc2c(C(C)c3ccccc3O)c[nH]c12 (stereo not given) | . | 2 | . | 4 | .
CCn1cc(CN2CCCC(C(=O)Nc3cccc(-c4cc5ccccc5[nH]4)c3)C2)cn1 (stereo not given) | 51* | 4 | 2 | 3 | -4
Cc1cccc(C(=O)NNC(=O)c2ccc(-c3ccccc3)cc2)c1 | -3 | -2 | 0 | -2 | 3
CN(C)CCCC1Sc2ccccc2Sc2ccccc21 (stereo not given) | 8 | -1 | -1 | -7 | -10
O=C(Nc1ccccc1C(=O)O)c1cccc(N2C(=O)c3ccccc3C2=O)c1 | 51* | -3 | -2 | 4 | 5
COc1ccc(S(=O)(=O)N2CC(C(=O)O)Oc3ccc(CC(=O)O)cc32)cc1 (stereo not given) | 38* | 0 | 1 | -2 | 7
COc1ccc2cc(N3CCCC3=O)ccc2c1 | 85* | 1 | -1 | -2 | -4
COc1ccc(CC2CCOC2=O)cc1 (stereo not given) | 62* | -1 | 0 | -1 | -7
O=C(Nc1ccc(F)cc1)Nc1ccc(Cl)cn1 | . | -10 | -2 | 0 | -6
S=C(Nc1cccnc1)NC1CC2CCC1C2 (stereo not given) | 38* | -8 | 0 | -10 | -9
Cc1nnc(SC(C(=O)Nc2ccc(Cl)c([N+](=O)[O-])c2)c2ccccc2)[nH]c1=O (stereo not given) | 62* | -6 | 20 | -1 | -1
CC(C)(CNC(=O)c1cc2ccccc2o1)N1CCOCC1 | 67* | -12 | 0 | -6 | -12
O=C(NCCc1ccccc1)OCc1cn(-c2ccc(F)c(F)c2)nn1 | . | 1 | . | 1 | .
COc1ccc2c(c1)CN1CN(C3CCCC3)S(=O)(=O)CC21 (stereo not given) | . | -5 | . | 7 | .
